Experimental findings from ChEMBL document CHEMBL2016550, “Synthesis and structure-activity relationships of 1,2,4-triazolo[1,5-a]pyrimidin-7(3H)-ones as novel series of potent β isoform selective phosphatidylinositol 3-kinase inhibitors” (Bioorg Med Chem Lett, 2012) are described below.

Molecules are shown by their SMILES.

In one series the test system is MDA-MB-468. Kind of series: Cytotoxicity against PTEN deficient human MDA-MB-468 cells after 6 days by alamar blue assay. In kind it is functional, cell-based. The essentials:
(§1)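 Cells were grown anchorage-independently: a 0.6% agar/medium + 10% FBS bottom layer, cells in 0.3% agar/medium + 10% FBS, and medium + 10% FBS on top. After 16–20 h they were dosed (0.15% final DMSO) for 6 days, with a baseline plate read at dosing. Alamar Blue was added for 6 h and read as fluorescence (ex 530/em 590 nm). Signal from 0.3% Brij 35 background wells was subtracted, values were expressed as % of DMSO control, and fitted with a 4-parameter logistic.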
A general note: The colour change of resazurin is a common sign of viable cells or microbes.

The target of series [1] is T1, Phosphatidylinositol 4,5-bisphosphate 3-kinase catalytic subunit beta isoform (Homo sapiens, UniProt P42338). As to the kind of experiment: Inhibition of PI3K beta-mediated AKT phosphorylation at serine 473 in PTEN deficient human MDA-MB-468 cells after 30 mins. In kind it is cell-based. An outline of the steps: (§2)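 Breast cancer cells plated and held about 16–20 h, then exposed to compound for 30 min at 0.15% final DMSO. After a Tris wash, cells were lysed in buffer with protease and phosphatase inhibitors. Ser473-pAKT and total AKT were measured by MSD duplex immunoassay, normalised to total AKT (pAKT + AKT signal), and expressed as percent of DMSO control. IC50 from concentration-response fits; means of at least 2 experiments.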
T1 sequence (P42338 whole entry, canonical isoform): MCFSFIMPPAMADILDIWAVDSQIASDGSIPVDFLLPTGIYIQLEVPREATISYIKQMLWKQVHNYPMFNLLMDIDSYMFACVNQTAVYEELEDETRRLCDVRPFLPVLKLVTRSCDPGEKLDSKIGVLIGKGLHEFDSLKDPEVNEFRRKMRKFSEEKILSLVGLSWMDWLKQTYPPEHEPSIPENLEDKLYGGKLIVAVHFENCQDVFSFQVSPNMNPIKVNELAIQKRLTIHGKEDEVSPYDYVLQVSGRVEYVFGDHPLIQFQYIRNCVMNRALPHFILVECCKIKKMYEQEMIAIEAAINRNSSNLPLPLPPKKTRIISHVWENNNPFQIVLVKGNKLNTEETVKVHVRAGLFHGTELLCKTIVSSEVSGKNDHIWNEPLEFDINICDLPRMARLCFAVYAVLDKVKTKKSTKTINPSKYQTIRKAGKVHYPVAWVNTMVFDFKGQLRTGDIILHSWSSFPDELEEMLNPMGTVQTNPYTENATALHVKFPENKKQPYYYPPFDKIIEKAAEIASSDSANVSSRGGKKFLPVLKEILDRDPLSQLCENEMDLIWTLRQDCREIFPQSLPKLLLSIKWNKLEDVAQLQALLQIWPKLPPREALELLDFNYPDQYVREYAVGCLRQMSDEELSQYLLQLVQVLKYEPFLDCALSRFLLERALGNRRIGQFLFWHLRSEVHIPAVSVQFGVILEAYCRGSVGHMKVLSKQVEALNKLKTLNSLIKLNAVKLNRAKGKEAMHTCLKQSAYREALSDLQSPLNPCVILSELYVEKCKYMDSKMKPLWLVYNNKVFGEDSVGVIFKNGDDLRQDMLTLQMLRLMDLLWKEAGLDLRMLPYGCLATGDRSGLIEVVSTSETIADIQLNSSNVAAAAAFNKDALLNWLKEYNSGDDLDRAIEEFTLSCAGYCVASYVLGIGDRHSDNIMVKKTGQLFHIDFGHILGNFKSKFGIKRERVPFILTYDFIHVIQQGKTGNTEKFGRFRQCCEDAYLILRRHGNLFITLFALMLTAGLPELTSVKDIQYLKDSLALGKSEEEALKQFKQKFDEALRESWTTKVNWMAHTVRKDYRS

The nature of series [2]: Selectivity ratio of IC50 for PI3Kdelta to IC50 for PI3Kbeta.
Series [3] addresses Phosphatidylinositol 4,5-bisphosphate 3-kinase catalytic subunit alpha isoform (Homo sapiens, UniProt P42336). As to the kind of experiment: Inhibition of PI3Kalpha by continuous read time resolved fluorescence resonance energy transfer displacement assay.
For series [4], the target named is T2, Phosphatidylinositol 4,5-bisphosphate 3-kinase catalytic subunit delta isoform (Homo sapiens, UniProt O00329).
T2 sequence (O00329 whole entry): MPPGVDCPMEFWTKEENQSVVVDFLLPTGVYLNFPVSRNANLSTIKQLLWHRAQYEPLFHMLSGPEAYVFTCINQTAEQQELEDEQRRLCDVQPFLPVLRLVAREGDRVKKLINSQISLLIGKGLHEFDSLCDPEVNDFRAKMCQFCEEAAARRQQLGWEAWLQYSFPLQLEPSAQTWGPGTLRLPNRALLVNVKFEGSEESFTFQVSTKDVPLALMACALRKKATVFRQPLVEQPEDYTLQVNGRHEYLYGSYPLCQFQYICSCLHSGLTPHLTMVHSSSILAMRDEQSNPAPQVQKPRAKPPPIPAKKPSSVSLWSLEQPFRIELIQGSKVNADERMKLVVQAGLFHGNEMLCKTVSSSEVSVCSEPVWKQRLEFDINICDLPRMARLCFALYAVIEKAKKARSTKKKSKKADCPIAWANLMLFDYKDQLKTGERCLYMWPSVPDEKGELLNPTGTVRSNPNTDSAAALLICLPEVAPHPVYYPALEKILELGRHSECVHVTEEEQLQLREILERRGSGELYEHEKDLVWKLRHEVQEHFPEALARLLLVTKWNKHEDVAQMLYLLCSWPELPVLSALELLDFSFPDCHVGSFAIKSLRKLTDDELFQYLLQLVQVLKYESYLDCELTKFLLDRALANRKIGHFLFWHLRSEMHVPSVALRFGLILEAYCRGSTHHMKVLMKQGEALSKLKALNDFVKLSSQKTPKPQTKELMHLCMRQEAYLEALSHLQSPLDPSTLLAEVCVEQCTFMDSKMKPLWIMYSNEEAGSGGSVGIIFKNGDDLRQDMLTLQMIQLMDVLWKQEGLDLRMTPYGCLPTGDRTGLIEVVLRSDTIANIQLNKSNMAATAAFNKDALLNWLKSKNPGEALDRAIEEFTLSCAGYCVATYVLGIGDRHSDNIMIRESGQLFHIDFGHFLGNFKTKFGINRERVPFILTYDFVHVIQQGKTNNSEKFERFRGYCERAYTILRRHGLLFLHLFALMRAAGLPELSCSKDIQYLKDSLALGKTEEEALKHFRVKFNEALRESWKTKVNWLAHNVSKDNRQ
As to the kind of experiment: Inhibition of PI3Kdelta by continuous read time resolved fluorescence resonance energy transfer displacement assay.

Series [5] deals with T1, Phosphatidylinositol 4,5-bisphosphate 3-kinase catalytic subunit beta isoform. Kind of series: Inhibition of PI3Kbeta by continuous read time resolved fluorescence resonance energy transfer displacement assay.
Series [6] addresses Phosphatidylinositol 4,5-bisphosphate 3-kinase catalytic subunit gamma isoform (Homo sapiens, UniProt P48736). Kind of series: Inhibition of PI3Kgamma by continuous read time resolved fluorescence resonance energy transfer displacement assay.
A short description of series [7]: Inhibition of DNA-PK.
In series [8] the target is T1, Phosphatidylinositol 4,5-bisphosphate 3-kinase catalytic subunit beta isoform. As to the kind of experiment: Inhibition of PI3K beta-mediated AKT phosphorylation at serine 473 in PTEN wild type human HCC1954 cells. In kind it is cell-based. An outline of the steps: as §2
Series [9] addresses Serine/threonine-protein kinase mTOR (Homo sapiens, UniProt P42345). As to the kind of experiment: Inhibition of mTOR.
A further series has as its system HCC1954. Kind of series: Cytotoxicity against PTEN wild type human HCC1954 cells after 6 days by alamar blue assay. In kind it is functional, cell-based. The note with it: HCC1954, 144 h. An outline of the steps: as §1
Series [10] can be described thus: Clearance in rat at 0.25 mg/kg, iv. In kind it is ADME, organism-based. Also on record: dose 0.25 mg/kg, route intravenous. The note with it: in vivo. An outline of the steps: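 Rats given a single IV dose at 0.25 mg/kg, formulated in 1% DMSO with 20% Encapsin in saline. Clearance was calculated after IV administration. Reported values are means of at least 2 experiments.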

[11] abbreviates: Homo sapiens, MDA-MB-468, 144 h, read-out: EC50.

Sequence of Phosphatidylinositol 4,5-bisphosphate 3-kinase catalytic subunit gamma isoform (P48736 whole entry, canonical isoform): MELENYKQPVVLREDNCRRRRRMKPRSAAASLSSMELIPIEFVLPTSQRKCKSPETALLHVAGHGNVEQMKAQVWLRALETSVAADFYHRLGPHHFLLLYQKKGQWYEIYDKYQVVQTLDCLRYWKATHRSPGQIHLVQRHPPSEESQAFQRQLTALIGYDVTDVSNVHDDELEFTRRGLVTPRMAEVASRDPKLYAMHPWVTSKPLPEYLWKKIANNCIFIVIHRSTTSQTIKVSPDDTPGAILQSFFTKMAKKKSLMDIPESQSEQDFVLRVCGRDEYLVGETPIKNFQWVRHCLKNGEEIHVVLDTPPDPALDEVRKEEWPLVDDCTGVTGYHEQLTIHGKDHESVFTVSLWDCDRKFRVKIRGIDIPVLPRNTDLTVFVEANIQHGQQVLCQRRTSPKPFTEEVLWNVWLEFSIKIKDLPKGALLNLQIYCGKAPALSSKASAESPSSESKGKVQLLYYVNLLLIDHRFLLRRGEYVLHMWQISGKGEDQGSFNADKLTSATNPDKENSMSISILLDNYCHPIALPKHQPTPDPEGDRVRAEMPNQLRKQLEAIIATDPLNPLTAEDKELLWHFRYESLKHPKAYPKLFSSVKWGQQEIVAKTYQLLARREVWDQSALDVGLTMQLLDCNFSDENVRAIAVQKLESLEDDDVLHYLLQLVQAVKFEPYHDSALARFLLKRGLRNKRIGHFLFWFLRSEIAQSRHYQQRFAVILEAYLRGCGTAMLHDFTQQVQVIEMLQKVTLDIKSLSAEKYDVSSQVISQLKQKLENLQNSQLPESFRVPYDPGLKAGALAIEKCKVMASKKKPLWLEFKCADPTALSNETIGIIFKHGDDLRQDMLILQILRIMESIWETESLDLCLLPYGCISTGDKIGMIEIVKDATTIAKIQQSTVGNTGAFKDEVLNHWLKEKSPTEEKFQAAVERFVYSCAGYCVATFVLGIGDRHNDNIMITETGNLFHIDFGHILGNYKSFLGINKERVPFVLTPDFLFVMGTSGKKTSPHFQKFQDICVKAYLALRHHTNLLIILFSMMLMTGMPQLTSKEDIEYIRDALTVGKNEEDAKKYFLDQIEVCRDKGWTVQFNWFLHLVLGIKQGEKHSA
Sequence of Phosphatidylinositol 4,5-bisphosphate 3-kinase catalytic subunit alpha isoform (P42336 whole entry, canonical isoform): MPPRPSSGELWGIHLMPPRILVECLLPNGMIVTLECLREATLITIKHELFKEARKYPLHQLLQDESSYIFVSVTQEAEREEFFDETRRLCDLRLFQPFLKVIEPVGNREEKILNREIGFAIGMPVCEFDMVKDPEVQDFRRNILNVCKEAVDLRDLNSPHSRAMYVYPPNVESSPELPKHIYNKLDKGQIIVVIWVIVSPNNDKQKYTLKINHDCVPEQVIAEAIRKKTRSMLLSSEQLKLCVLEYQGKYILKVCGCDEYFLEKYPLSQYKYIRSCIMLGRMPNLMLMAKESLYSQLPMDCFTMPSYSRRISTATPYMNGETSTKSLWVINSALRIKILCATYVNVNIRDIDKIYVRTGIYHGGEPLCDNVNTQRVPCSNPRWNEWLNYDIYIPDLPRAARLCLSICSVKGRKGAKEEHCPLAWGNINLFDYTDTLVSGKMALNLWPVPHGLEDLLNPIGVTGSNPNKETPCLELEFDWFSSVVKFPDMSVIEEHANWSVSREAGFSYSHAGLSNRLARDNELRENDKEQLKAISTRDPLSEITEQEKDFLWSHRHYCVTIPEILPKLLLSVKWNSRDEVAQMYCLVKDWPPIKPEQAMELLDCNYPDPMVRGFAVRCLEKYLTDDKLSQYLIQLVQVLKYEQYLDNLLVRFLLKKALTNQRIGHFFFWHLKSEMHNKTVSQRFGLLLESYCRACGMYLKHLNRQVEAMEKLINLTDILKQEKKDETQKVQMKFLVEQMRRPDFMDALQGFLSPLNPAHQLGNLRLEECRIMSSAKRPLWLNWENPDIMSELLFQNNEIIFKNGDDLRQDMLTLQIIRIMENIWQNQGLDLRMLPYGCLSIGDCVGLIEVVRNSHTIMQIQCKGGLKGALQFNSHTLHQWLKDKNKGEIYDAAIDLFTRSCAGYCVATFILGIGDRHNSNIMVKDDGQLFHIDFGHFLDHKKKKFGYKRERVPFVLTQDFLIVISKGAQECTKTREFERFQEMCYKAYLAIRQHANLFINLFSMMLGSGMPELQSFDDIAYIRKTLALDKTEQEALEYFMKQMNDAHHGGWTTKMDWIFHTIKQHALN

A word on the EC50: it is the concentration needed to bring the measured effect to its halfway point. What is called IC50 is the point on the concentration scale where inhibition reaches its midpoint. Higher therefore signals weaker potency. As for `CSc1nn2c(=O)cc(N3CCOCC3)nc2n1Cc1cccc(C(F)(F)F)c1C`, the EC50 entry in the series on MDA-MB-468 (mda-mb-468) was “Not Active”. In addition, the IC50 is 0.0051 µM in series [1]; 0.32 µM in [3]; 0.025 µM in [4]; 0.0004 µM in series [5]; 1.3 µM in [6]. Further, the Ratio IC50 in series [2] amounted to 6.

As to `Cc1c(Cn2c(C)nn3c(=O)cc(N4CCOC(C)C4)nc23)cccc1C(F)(F)F` (single isomer, unassigned; enantiomer 2) [listing 1 of 2 here], the IC50 in series [7] was 0.16 µM; in [8], 2.5 µM; in [1] it was 0.0005 µM; in series [3] it was 0.32 µM; in series [4] it was 0.004 µM; in series [5], 0.0003 µM. The IC50 in [9] came to 6.3 µM; in [6], 0.06 µM. Moreover, the EC50 with MDA-MB-468 (mda-mb-468, read-out: EC50) is 0.013 µM; with HCC1954, 2.2 µM.

As for `Cc1c(Cn2c(C)nn3c(=O)cc(N4CCOC(C)C4)nc23)cccc1C(F)(F)F` (single isomer, unassigned; enantiomer 1) [listing 1 of 2 here], the Ratio IC50 in [2] stood at 6.

Take `Cc1c(Cn2c(C)cn3c(=O)cc(N4CCOCC4)nc23)cccc1C(F)(F)F`: the IC50 in [7] was 0.8 µM; in series [8] it was > 29 µM; in series [4], 0.0079 µM; in series [5], 0.0013 µM; in series [9], 32 µM. The compound further gave an EC50 with HCC1954 of 9.7 µM.

For the compound `Cc1nn2c(=O)cc(N3CCOCC3)nc2n1Cc1cccc(Cl)c1Cl`, in the series on MDA-MB-468 (setting [11]), the EC50 amounted to 0.17 µM. The IC50 in series [1] is 0.034 µM; in [3], 0.63 µM; in series [4], 0.05 µM; in series [5], 0.0013 µM; in [6], 0.5 µM. For the same compound, the Ratio IC50 in series [2] was determined as 6.

As for `CSc1nn2c(=O)cc(N3CCOC(C)C3)nc2n1Cc1cccc(C(F)(F)F)c1C` (stereo not drawn), in series [2], the Ratio IC50 was 6. Further, the 50% inhibitory concentration (IC50) in [3] is 1.3 µM; in series [4] it was 0.025 µM; in series [5], 0.001 µM; in series [6], 0.2 µM.

For `Cc1nn2c(=O)cc(N3CCOC(C)C3)nc2n1Cc1cccc(Cl)c1Cl` (stereo in doubt; 6) [listing 1 of 2 here], the IC50 was found to be 2.5 µM in [3], 0.5 µM in series [4], 0.025 µM in series [5] and 7.9 µM in series [6].

In general, clearance refers to the rate of elimination divided by the concentration. Read a high clearance as efficient removal. With `Cc1c(Cn2c(C)nn3c(=O)nc(N4CCOCC4)cc23)cccc1C(F)(F)F`, the EC50 in the series on MDA-MB-468 (setting [11]) worked out at 0.21 µM. The IC50 in series [1] worked out at 0.092 µM; in series [5], 0.002 µM. Besides, the clearance in [10] was 83 mL/min/kg.

With `Cc1nn2c(=O)cc(N3CCOC(C)C3)nc2n1Cc1cccc(Cl)c1Cl` (single isomer, unassigned; enantiomer 2), the EC50 in the series on MDA-MB-468 (setting [11]) was determined as 0.11 µM. Also, the IC50 was 0.0034 µM in series [1]; 1 µM in series [3]; 0.04 µM in series [4]; 0.0013 µM in series [5]; 0.5 µM in [6].

For the compound `Cc1c(Cn2c(C)nn3c(=O)cc(N4CCOC(C)C4)nc23)cccc1C(F)(F)F` (single isomer, unassigned; enantiomer 2) [listing 2 of 2 here], the Ratio IC50 in series [2] is > 10.

Take `Cc1nn2c(=O)cc(N3CCOC(C)C3)nc2n1Cc1cccc(Cl)c1Cl` (racemic): the IC50 in series [3] is 0.32 µM; in [4], 0.025 µM; in series [5], 0.002 µM; in series [6], 0.25 µM.

`Cc1c(Cn2c(C3CC3)nn3c(=O)cc(N4CCOCC4)nc23)cccc1C(F)(F)F`: the EC50 in the series with MDA-MB-468 (setting [11]) stood at 0.04 µM. Also, the IC50 amounted to 0.0041 µM in [1]; 2.5 µM in [3]; 0.04 µM in [4]; 0.0013 µM in [5]; 1.6 µM in [6]. Moreover, the Ratio IC50 in series [2] turned out to be 6.

Regarding `CSc1nn2c(=O)cc(N3CCOCC3)nc2n1Cc1cccc(Cl)c1Cl`, in the series with MDA-MB-468 (setting [11]), the EC50 worked out at 0.24 µM. Besides, the IC50 in [1] came out at 0.013 µM; in series [3] it was 1.6 µM; in series [4], 0.031 µM; in series [5], 0.0016 µM; in series [6], 0.5 µM. In series [2], the Ratio IC50 was 19.

As to `O=c1cc(N2CCOCC2)nc2n(Cc3cccc(Cl)c3Cl)c(C3CC3)nn12`, in the series with MDA-MB-468 (setting [11]), the EC50 was determined as 0.26 µM. Further, the IC50 is 0.02 µM in series [1]; 2.5 µM in series [3]; 0.13 µM in series [4]; 0.0025 µM in series [5]; 2.5 µM in series [6]. Also, the Ratio IC50 in series [2] came out at 52.

As for `Cc1c(Cn2c(C)nn3c(=O)cc(N4CCOC(C)C4)nc23)cccc1C(F)(F)F` (racemic) [listing 1 of 2 here], the EC50 in the series with MDA-MB-468 (mda-mb-468, read-out: EC50) is 0.055 µM. Further, the IC50 in series [1] turned out to be 0.0027 µM; in series [3], 0.4 µM; in [4], 0.01 µM; in [5] it was 0.0013 µM; in [6], 0.16 µM.

For `Cc1nn2c(=O)cc(N3CCOC(C)C3)nc2n1Cc1cccc(Cl)c1Cl` (stereo in doubt; 6) [listing 2 of 2 here], in [2], the Ratio IC50 is 20.

`Cc1c(Cn2c(C)nn3c(=O)cc(N4CCOC(C)C4)nc23)cccc1C(F)(F)F` (racemic) [listing 2 of 2 here]: in series [2], the Ratio IC50 stood at 6.

On to `Cc1c(Cn2c(C)nn3c(=O)cc(N4CCOCC4)nc23)cccc1C(F)(F)F`, for which the EC50 with MDA-MB-468 (setting [11]) is 0.11 µM. In addition, the IC50 was found to be 0.0015 µM in [1]; 0.63 µM in series [3]; 0.02 µM in [4]; 0.0006 µM in [5]; 0.79 µM in series [6]. Besides, in series [2], the Ratio IC50 is 6. In series [10], the clearance stood at 130 mL/min/kg.

In the case of `Cc1c(Cn2c(C)nn3c(=O)cc(N4CCOC(C)C4)nc23)cccc1C(F)(F)F` (single isomer, unassigned; enantiomer 1) [listing 2 of 2 here], the EC50 in the series with MDA-MB-468 (mda-mb-468, read-out: EC50) amounted to 0.31 µM. In addition, the IC50 was 0.0079 µM in series [1]; 1.6 µM in [3]; 0.063 µM in series [4]; 0.0031 µM in series [5]; 0.79 µM in series [6].

As to `CSc1nn2c(=O)cc(-c3ccncc3)nc2n1Cc1cccc(Cl)c1Cl`, in [2], the Ratio IC50 was 6. The IC50 in series [3] is 0.4 µM; in [4], 0.079 µM; in series [5] it was 0.013 µM; in series [6], 2 µM.
